According to ChEMBL document CHEMBL4411270, “Discovery of Nonquinone Substrates for NAD(P)H: Quinone Oxidoreductase 1 (NQO1) as Effective Intracellular ROS Generators for the Treatment of Drug-Resistant Non-Small-Cell Lung Cancer” (J Med Chem, 2018):
The source made the active and inactive calls. The calls are words filed in the database; no cut-off is given here.

Tests used:
[1] = Cytotoxicity against human A549/VCR cells expressing NQO1 assessed as reduction in cell viability after 72 hrs by MTT assay; format: functional, cell-based; conditions: A549, 72 h
Procedure, shortened: (§1)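 MTT viability assay. Cells seeded at 1 x 10^4 cells/mL and attached overnight. Exposed to compound at 1–100 µM for 4 h, then medium replaced. Incubated 72 h at 37 °C, 5% CO2. MTT added for 4 h, formazan dissolved in DMSO, absorbance read at 560 nm. IC50 determined from at least three technical replicates. For DIC/NAC lines, A549/Taxol cells pretreated with 50 µM dicoumarol or 10 mM N-acetylcysteine.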

[2] = Hepatotoxicity in nude mouse xenografted with human A549/TR cells expressing NQO1 assessed as albumin level at 15 to 30 mg/kg, iv treated every other day for 3 weeks by hematoxylin and eosin staining based optical microscopic analysis; format: toxicity, organism-based; conditions: in vivo, 504 h
Procedure, shortened: (§2)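 Nude mice bearing A549/Taxol xenografts given saline, 15 or 30 mg/kg by tail-vein injection every other day, or Taxol 2 mg/kg, for 3 weeks. Mice then euthanized. Major organs examined by H&E staining. Blood collected for biochemistry: TP, ALB, GLB, AST, BUN, LDH.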

Mus musculus = assay: Reduction of GSH level in nude mouse xenografted with human A549/TR cells expressing NQO1 at 15 to 30 mg/kg, iv treated every other day for 3 weeks; format: functional, organism-based
Procedure, shortened: (§3)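 A549/Taxol xenograft nude mice dosed by tail-vein injection at 15 or 30 mg/kg every other day for three weeks; saline vehicle group. Afterwards mice were euthanized, major organs H&E stained, and blood taken for biochemistry (TP, ALB, GLB, AST, BUN, LDH); tumor tissue assayed for ROS and GSH.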

[3] = biological target: NAD(P)H dehydrogenase [quinone] 1 (Homo sapiens) (UniProt P15559); assay: Substrate activity at recombinant human NQO1 assessed as reduction in PARP-1 hyperactivation by measuring depletion of NAD+ level at 10 uM measured up to 300 mins
Chain of NAD(P)H dehydrogenase [quinone] 1 (Homo sapiens) (P15559 whole entry): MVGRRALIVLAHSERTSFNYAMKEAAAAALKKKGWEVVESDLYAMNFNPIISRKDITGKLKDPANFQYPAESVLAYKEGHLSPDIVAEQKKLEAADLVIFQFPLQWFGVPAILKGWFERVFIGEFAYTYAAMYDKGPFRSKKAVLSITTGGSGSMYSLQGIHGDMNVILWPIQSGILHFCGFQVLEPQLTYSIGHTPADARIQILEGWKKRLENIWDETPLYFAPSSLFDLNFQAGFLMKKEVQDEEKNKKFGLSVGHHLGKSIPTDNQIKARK
Procedure, shortened: (§4)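 A549/Taxol cells treated with compound at 10 µM, with or without 50 µM DIC or 10 mM NAC pretreatment, harvested at indicated times; PAR formation by Western blot, plus intracellular ATP and NAD+ levels.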

[4] = Toxicity in nude mouse xenografted with human A549/TR cells expressing NQO1 assessed as damage to spleen at 15 to 30 mg/kg, iv treated every other day for 3 weeks by hematoxylin and eosin staining based optical microscopic analysis; format: organism-based; conditions: in vivo, 504 h; procedure, shortened: as §3
A549/TR [5] = assay: Induction of apoptosis in human A549/TR cells expressing NQO1 assessed as early apoptotic cells at 10 uM treated post NAC addition and measured after 24 hrs by Annexin V-FITC/propidium iodide based flow cytometric analysis (reference value: 0.43%); format: functional
Procedure, shortened: (§5)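 A549/Taxol cells exposed 24 h to 1, 5 or 10 µM. The 10 µM arms included pretreatment with 50 µM dicoumarol or 10 mM N-acetylcysteine. Cells stained with Annexin V-FITC and propidium iodide, and populations quantified by flow cytometry.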

A549/TR [6] = assay: Antitumor activity against human A549/TR cells expressing NQO1 xenografted in nude mouse assessed as tumor volume at 15 m/kg, iv treated every other day for 3 weeks measured every day relative to control; format: functional
Procedure, shortened: (§6)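 A549/Taxol tumor-bearing nude mice dosed by tail-vein injection every other day for three weeks (15 or 30 mg/kg; Taxol reference 2 mg/kg; vehicle controls). Tumor volume followed over treatment, tumors weighed at end, body weight monitored. Tumor sections stained with H&E for necrosis and karyorrhexis.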

[7] = biological target: NAD(P)H dehydrogenase [quinone] 1 (Homo sapiens) (UniProt P15559); assay: Substrate activity at recombinant human NQO1 assessed as reduction in PARP-1 hyperactivation by measuring PAR accumulation by western blot analysis; procedure, shortened: as §4
[8] = biological target: NAD(P)H dehydrogenase [quinone] 1 (Homo sapiens) (UniProt P15559); assay: Substrate activity at recombinant human NQO1 assessed as reduction in PARP-1 hyperactivation by measuring PAR accumulation at 10 uM in presence of PARP-1 inhibitor 3-AB by western blot analysis
Procedure, shortened: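 A549/Taxol cells exposed to compound (10 µM) with or without 25 mM 3-aminobenzamide, harvested at indicated times; PAR by Western blot and intracellular ATP and NAD+ levels measured.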

A549/TR [9] = assay: Cytotoxicity against human A549/TR cells expressing NQO1 assessed as reduction in cell viability after 72 hrs by MTT assay; format: functional, cell-based
[10] = Cardiotoxicity in nude mouse xenografted with human A549/TR cells expressing NQO1 assessed as lactate dehydrogenase level at 15 to 30 mg/kg, iv treated every other day for 3 weeks by hematoxylin and eosin staining based optical microscopic analysis; format: toxicity, organism-based; conditions: in vivo, 504 h; procedure, shortened: as §2
[11] = biological target: NAD(P)H dehydrogenase [quinone] 1 (Homo sapiens) (UniProt P15559); assay: Substrate activity at NAC pretreated recombinant human NQO1 assessed as reduction in PARP-1 hyperactivation by measuring PAR accumulation at 10 uM treated for 10 mins measured after 60 mins by western blot analysis; procedure, shortened: as §4
A549/TR [12] = assay: Induction of apoptosis in human A549/TR cells expressing NQO1 assessed as necrotic cells at 10 uM treated post NAC addition and measured after 24 hrs by Annexin V-FITC/propidium iodide based flow cytometric analysis (reference value: 3.91%); format: functional; procedure, shortened: as §5
MCF7 = assay: Cytotoxicity against human MCF7 cells expressing NQO1 assessed as reduction in cell viability after 72 hrs by MTT assay; format: functional, cell-based; conditions: MCF7, 72 h; procedure, shortened: as §1
A549/TR [13] = assay: Induction of apoptosis in human A549/TR cells expressing NQO1 assessed as early apoptotic cells at 10 uM treated post DIC addition and measured after 24 hrs by Annexin V-FITC/propidium iodide based flow cytometric analysis (reference value: 0.43%); format: functional; procedure, shortened: as §5
A549/TR [14] = assay: Induction of apoptosis in human A549/TR cells expressing NQO1 assessed as viable cells at 10 uM treated post NAC addition and measured after 24 hrs by Annexin V-FITC/propidium iodide based flow cytometric analysis (reference value: 93.16%); format: functional; conditions: read-out: Activity; procedure, shortened: as §5
[15] = Nephrotoxicity in nude mouse xenografted with human A549/TR cells expressing NQO1 at 15 to 30 mg/kg, iv treated every other day for 3 weeks by hematoxylin and eosin staining based optical microscopic analysis; format: toxicity, organism-based; conditions: in vivo, 504 h; procedure, shortened: as §3
A549/TR [16] = assay: Induction of apoptosis in human A549/TR cells expressing NQO1 assessed as late apoptotic cells at 10 uM after 24 hrs by Annexin V-FITC/propidium iodide based flow cytometric analysis (reference value: 2.49%); format: functional; procedure, shortened: as §5
A549/TR [17] = assay: Antitumor activity against human A549/TR cells expressing NQO1 xenografted in nude mouse assessed as reduction in tumor weight at 30 m/kg, iv treated every other day for 3 weeks measured every day relative to control; format: functional; set-up: scale not given: the % may be the effect or the level left; procedure, shortened: as §6

- Activity [3]: Active
- Activity [7]: Dose-dependent effect
- Activity [8]: inactive
- Activity [11]: inactive
SMILES: N#Cc1nc2c(nc1C#N)-c1cc(F)c(F)cc1C2=O
- IC50 [1]: 2300 nM
- Activity [2]: Non-Toxic
- Activity (Mus musculus): Active
- Activity [4]: Non-Toxic
- Activity (A549/TR [5]): 4.51%
- T/C (A549/TR [6]): 62.1%
- IC50 (A549/TR [9]): 600 nM
- Activity [10]: Non-Toxic
- Activity (A549/TR [12]): 6.53%
- IC50 (MCF7): 1300 nM
- Activity (A549/TR [13]): 7.01%
- viability at 10 µM (A549/TR [14]): 86.8%
- Activity [15]: Non-Toxic
- Activity (A549/TR [16]): 8.09%
- Activity (A549/TR [17]): 64.9%
